Results on seven compounds are retold here after ChEMBL document CHEMBL1128506, “Synthesis and dopaminergic activity of pyridine analogs of 5-hydroxy-2-(di-n-propylamino)tetralin” (J Med Chem, 1995).

SMILES strings stand for the structures.

Assay [1] concerns the target T1, D(2) dopamine receptor (Homo sapiens, UniProt P14416). Briefly: In vitro binding affinity is the ability to displace [3H]N-0437 from human Dopamine receptor D2 expressed in CHO-K1 cells. In kind it is cell-based.
Assay [2] concerns the target T1, D(2) dopamine receptor. The assay can be described thus: In vitro binding affinity is the ability to displace [3H]spiperone from human Dopamine receptor D2 expressed in CHO-K1 cells. In kind it is cell-based.
Assay [3] addresses T2, D(3) dopamine receptor (Homo sapiens, UniProt P35462). The assay can be described thus: In vitro binding affinity is the ability to displace [3H]spiperone from human Dopamine receptor D3 expressed in CHO-K1 cells. It counts as cell-based. The essentials: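 CHO-K1 cells stably expressing human D3 receptor, grown in F-12 medium with 10% fetal bovine serum under humidified 5% CO2/95% air.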

The subject of assay [4] is Mus musculus. Briefly: Inhibition of locomotor activity(LMA) in mouse after ip administration of the compound. It counts as functional. The essentials: (§1)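 Mice given compound ip, then tested immediately for 1 h in darkened cylindrical photobeam chambers. Activity expressed as percent inhibition relative to vehicle-treated animals.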
The subject of assay [5] is Rattus norvegicus. Briefly: Percent reversal of the increase on DOPA levels in the striatum of GBL-treated rats administered ip with 10 mg/kg of compound. It counts as functional. Conditions: route intraperitoneal. The essentials:
(§2)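 Male Long-Evans rats received compound 1 h before sacrifice. GBL (750 mg/kg ip) and the decarboxylase inhibitor NSD 1015 (100 mg/kg ip) were given 30 min before sacrifice. Striatal DOPA was measured by HPLC with electrochemical detection. Result reported as percent reversal of the GBL-induced DOPA increase, n = 4.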

Assay [6] deals with Rattus norvegicus. The assay can be described thus: Inhibition of locomotor activity(LMA) in rat after sc administration of the compound.
Assay [7] addresses T2, D(3) dopamine receptor. The assay can be described thus: In vitro binding affinity is the ability to displace [3H]spiperone from human Dopamine receptor D3 expressed in CHO-K1 cells. It counts as cell-based.
In assay [8] the test system is Rattus norvegicus. Briefly: Inhibition of locomotor activity(LMA) in rat after sc administration of the compound. The source holds these as a separate data set.
The subject of assay [9] is Mus musculus. Briefly: Inhibition of locomotor activity(LMA) in mouse after ip administration of the compound. It counts as functional. In outline:
as §1

Assay [10] relates to Rattus norvegicus. Briefly: Percent reversal of the increase on DOPA levels in the striatum of GBL-treated rats administered ip with 10 mg/kg of compound. In kind it is functional. Conditions: route intraperitoneal. In outline: as §2

T2 sequence (P35462 whole entry): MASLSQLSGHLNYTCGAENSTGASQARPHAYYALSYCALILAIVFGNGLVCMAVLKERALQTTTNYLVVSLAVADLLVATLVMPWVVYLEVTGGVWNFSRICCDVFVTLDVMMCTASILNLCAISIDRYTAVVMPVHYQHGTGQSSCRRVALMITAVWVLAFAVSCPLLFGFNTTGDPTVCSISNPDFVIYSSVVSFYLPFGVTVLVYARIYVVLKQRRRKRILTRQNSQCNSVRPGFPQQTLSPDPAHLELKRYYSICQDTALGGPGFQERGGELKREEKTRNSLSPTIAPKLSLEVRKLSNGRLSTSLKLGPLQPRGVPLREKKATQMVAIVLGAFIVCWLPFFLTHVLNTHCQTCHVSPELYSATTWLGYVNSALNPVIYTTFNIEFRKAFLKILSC
T1 sequence (P14416 whole entry): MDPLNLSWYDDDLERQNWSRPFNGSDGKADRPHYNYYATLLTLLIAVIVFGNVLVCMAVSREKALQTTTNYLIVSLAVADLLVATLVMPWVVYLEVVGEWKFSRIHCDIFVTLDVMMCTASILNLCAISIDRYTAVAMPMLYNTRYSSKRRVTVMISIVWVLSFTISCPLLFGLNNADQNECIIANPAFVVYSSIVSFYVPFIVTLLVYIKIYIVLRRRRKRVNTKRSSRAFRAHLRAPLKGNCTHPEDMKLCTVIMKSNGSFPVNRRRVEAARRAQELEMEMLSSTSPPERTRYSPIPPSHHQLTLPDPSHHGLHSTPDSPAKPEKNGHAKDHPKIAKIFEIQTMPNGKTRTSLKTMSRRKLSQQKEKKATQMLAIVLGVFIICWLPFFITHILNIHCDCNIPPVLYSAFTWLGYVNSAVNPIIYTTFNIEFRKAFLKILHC

Turning to `CCCN(CCC)C1CCc2n[nH]cc2C1` (centres undefined), the inhibition constant (Ki) (in general, the equilibrium dissociation constant of an inhibitor or competing ligand from its target) is 523 nM at D(2) dopamine receptor [1], greater than 3330 nM at D(2) dopamine receptor [2] and 36 nM on D(3) dopamine receptor [3]. In addition, the 50% effect level in the assay with Mus musculus [4] (ED50) was put at a dose of 0.64 mg/kg. Further, the Decrease with Rattus norvegicus [5] is 91%. For the same compound, the Inhibition (commonly how much of the control response was suppressed) in the assay with Rattus norvegicus [6] came out at 45%.
Take `CCCN(CCC)C1CCc2nc(N)ccc2C1` (centres undefined): the values for the inhibition constant Ki on D(2) dopamine receptor [1], on D(2) dopamine receptor [2] and at D(3) dopamine receptor [7] were 5 nM, 17.1 nM and 0.87 nM, respectively. Further, the ED50 (as a rule, the dose at which the effect has come halfway, by size or by number of responders) with Mus musculus [4] was 0.25 mg/kg; in the assay on Rattus norvegicus [8] it was 0.05 mg/kg. For the same compound, the Decrease in the assay with Rattus norvegicus [5] was 86%.
Regarding `CCCN(CCC)C1CCc2ncccc2C1` (centres undefined), the inhibition constant (Ki) on D(2) dopamine receptor [1] stood at 466 nM; at D(2) dopamine receptor [2], 272 nM; at D(3) dopamine receptor [7], 4.97 nM. Further, the values for the 50% effective dose (ED50) with Mus musculus [4] and in the assay with Rattus norvegicus [8] were 0.08 mg/kg and 0.01 mg/kg, respectively. Moreover, in the assay on Rattus norvegicus [5], the Decrease is 86%.
For the compound `CCCN(CCC)C1CCc2nc(N)sc2C1` (centres undefined), the figures for the Ki at D(2) dopamine receptor [1], at D(2) dopamine receptor [2] and on D(3) dopamine receptor [3] were 57 nM, 462 nM and 1.9 nM, respectively. In the assay on Mus musculus [9], this compound gave an ED50 greater than 30 mg/kg. Further, the Decrease in the assay with Rattus norvegicus [10] is reported as 88%.
On to `CCCN(CCC)C1CCc2nc(OC)ccc2C1` (centres undefined), for which the values for the Ki at D(2) dopamine receptor [1], at D(2) dopamine receptor [2] and at D(3) dopamine receptor [7] were 1200 nM, greater than 3330 nM and 158 nM, respectively. The compound further showed a median effective dose (ED50) in the assay with Mus musculus [4] greater than 30 mg/kg. In the assay with Rattus norvegicus [5], the Decrease is recorded as 62%.
Turning to `CCCN(CCC)C1CCc2cc(OC)ccc2C1` (centres undefined), the Ki on D(2) dopamine receptor [1] was 3940 nM; on D(2) dopamine receptor [2] it was greater than 10000 nM; at D(3) dopamine receptor [7], 366 nM.
On to `CCCN(CCC)C1CCc2c(O)cccc2C1` (centres undefined) [5-OH-DPAT], for which the values for the ED50 with Mus musculus [4] and with Rattus norvegicus [8] were 0.01 mg/kg and 0.004 mg/kg, respectively. Also, in the assay on Rattus norvegicus [5], the Decrease is 70%.
